Experimental data pooled from the literature.
Lines come from different studies, so protocols differ.
Target: Tyrosine-protein kinase Blk (BLK, Homo sapiens, UniProt P51451)

| Compound | read-out | technique | tested at | remaining binding [%] |
| --- | --- | --- | --- | --- |
| COc1ccnn2ncc(-c3ccnc(N(C)C)n3)c12 | binding |  | 1 µM | 100 |
| Cc1cnc(Nc2ccc(C(=O)N3CCC(N4CCCC4)CC3)cc2)nc1-c1cc2ccccc2s1 | binding | competition with immobilised ligand | 1 µM | 74 |
| COc1cnc(Nc2cccc(S(N)(=O)=O)c2)nc1N1CCN(c2ccccc2)CC1 | binding | competition with immobilised ligand | 1 µM | 80 |
| CO[C@@H](C)c1c(Nc2ccc([C@@H](N(C)C(=O)C3CCS(=O)(=O)CC3)C(F)(F)F)cc2)cnc2cc(Cl)nn12 | cell-free assay | competition with immobilised ligand | 1 µM | 56 |
| C[C@@H]1CCN(c2nccc(-c3cnn4ncccc34)n2)C1 | binding |  | 1 µM | 100 |
| O=C(NCCCN1CCOCC1)c1ccc(Nc2ncc(Cl)c(-c3ccc(Cl)s3)n2)cc1 | binding | competition with immobilised ligand | 1 µM | 100 |
| FC(F)(F)c1ccc2c(c1)nc(-c1cccnc1)n2C1CC1 | cell-free assay | competition with immobilised ligand | 1 µM | 96 |
| F[C@@H]1CCN(c2nccc(-c3cnn4ncccc34)n2)C1 | binding |  | 1 µM | 100 |
| CCN1CCN(Cc2ccc(C(=O)Nc3ccc(C)c(Oc4ccc5c(c4)CC(=O)N5)c3)cc2C(F)(F)F)CC1 | binding | competition with immobilised ligand | 1 µM | 93 |
| COc1cnc(Nc2cccc(S(N)(=O)=O)c2)nc1N1CCN(c2ccccc2)C(=O)C1 | binding | competition with immobilised ligand | 1 µM | 100 |
| N[C@H]1CCN(c2nccc(-c3cnn4ncccc34)n2)C1 | binding |  | 1 µM | 100 |
| O=C(N1CCS(=O)(=O)CC1)N1C[C@H](c2ccc(OC(F)(F)F)cc2)C[C@H](c2nc(C3CC3)no2)C1 | cell-free assay | competition with immobilised ligand | 1 µM | 100 |
| c1cncc(-c2cccc(Nc3nccc(NC4CCCCC4)n3)c2)c1 | binding | competition with immobilised ligand | 10 µM | 5.8 |
| COc1cc(-c2cn(C3CCc4ccccc4N(CC(F)(F)F)C3=O)nn2)ccc1-n1ccc(C)n1 (stereo not shown) | cell-free assay | competition with immobilised ligand | 1 µM | 100 |
| CC1CCCN1c1nccc(-c2cnn3ncccc23)n1 (stereo not shown) | binding |  | 1 µM | 100 |
| FC(F)(F)Oc1cccc(-c2cnc3ccc(-c4ccncc4)nn23)c1 | cell-free assay | competition with immobilised ligand | 5 µM | 51 |
| COc1ccc2c(c1)O[C@H](c1ccc(OC)c(OC)c1)C[C@@H]2NC(=O)C1(c2ccc3c(c2)OC(F)(F)O3)CC1 | cell-free assay | competition with immobilised ligand | 1 µM | 100 |
| O=C(c1ccc(Nc2ncc(Cl)c(-c3cc4ccccc4s3)n2)cc1)N1CCC(N2CCCC2)CC1 | binding | competition with immobilised ligand | 1 µM | 100 |
| Cn1nc(C(F)(F)F)cc1-c1cnc(N2CCc3cc(S(=O)(=O)Nc4c(F)cc(Cl)cc4F)cc(N4CCCC4=O)c32)nc1 | cell-free assay | competition with immobilised ligand | 1 µM | 100 |
| CN(C)c1ncc(F)c(-c2cnn3ncccc23)n1 | binding |  | 1 µM | 90 |
| O=C(Nc1c[nH]nc1C(=O)NC1CCNCC1)c1cc(F)cc(F)c1 | binding | competition with immobilised ligand | 1 µM | 83 |
| c1ccc(N2CCN(Cc3nc4ccccc4[nH]3)CC2)nc1 | cell-free assay | competition with immobilised ligand | 1 µM | 100 |
